Measurements from ChEMBL document CHEMBL4017544 (J Med Chem, 2017).
In brackets after ≈: the same amount, converted by molar mass. Activity calls are given as the source filed them. The calls are words filed in the database; no cut-off is given here.

Experiments:
[1] = target: T1, Inhibitor of nuclear factor kappa-B kinase subunit beta (Homo sapiens) (UniProt O14920); assay: Inhibition of IKKbeta (unknown origin) transfected in HEK293 cells assessed as reduction in TNFalpha-induced upregulation of MCP1 mRNA expression at 200 to 1000 nM administered 6 hrs after TNFalpha stimulation measured for 24 hrs by quantitative RT-PCR analysis; type: cell-based
T1 sequence (whole entry): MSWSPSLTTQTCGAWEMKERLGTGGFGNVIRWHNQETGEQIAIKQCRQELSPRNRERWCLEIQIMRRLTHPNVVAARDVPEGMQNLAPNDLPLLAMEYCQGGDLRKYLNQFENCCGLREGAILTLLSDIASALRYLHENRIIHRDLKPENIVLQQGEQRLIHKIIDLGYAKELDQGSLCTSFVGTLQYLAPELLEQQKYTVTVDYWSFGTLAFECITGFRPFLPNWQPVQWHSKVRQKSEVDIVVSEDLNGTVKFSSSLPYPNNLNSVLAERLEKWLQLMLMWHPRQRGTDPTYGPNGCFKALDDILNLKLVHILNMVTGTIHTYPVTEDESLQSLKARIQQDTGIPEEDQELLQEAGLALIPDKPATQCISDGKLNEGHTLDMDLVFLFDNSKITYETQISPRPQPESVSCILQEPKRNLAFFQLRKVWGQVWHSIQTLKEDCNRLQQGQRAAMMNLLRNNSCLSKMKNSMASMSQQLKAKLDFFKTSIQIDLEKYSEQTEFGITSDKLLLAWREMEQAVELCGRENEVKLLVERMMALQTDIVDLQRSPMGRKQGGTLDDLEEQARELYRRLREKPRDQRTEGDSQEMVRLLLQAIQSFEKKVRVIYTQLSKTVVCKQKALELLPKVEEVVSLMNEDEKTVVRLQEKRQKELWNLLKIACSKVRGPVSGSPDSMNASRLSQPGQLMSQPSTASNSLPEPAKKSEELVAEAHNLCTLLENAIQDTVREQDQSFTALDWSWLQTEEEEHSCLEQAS
In short: (§1)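 HEK293 cells pretreated with TNF-α (10 ng/mL) for 6 h, then given compound at 200 or 1000 nM for 24 h, in triplicate; iNOS, COX2 and MCP-1 mRNA relative to GAPDH by quantitative RT-PCR, 2−ΔΔCt method; mean ± SD from three experiments.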

[2] = target: Kelch-like ECH-associated protein 1 (Homo sapiens) (UniProt Q14145); assay: Inhibition of Keap1/Nrf2 (unknown origin) interaction transfected in HEK293 cells assessed as activation of Nrf2 at 200 to 1000 nM after 48 hrs by ARE-driven luciferase reporter gene assay; type: cell-based
In short: (§2)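 HEK293 cells (ATCC; high-glucose DMEM, 10% FBS) were treated in triplicate for 48 h. For the reporter read-out, cells were transfected with an ARE-dependent luciferase plasmid and luciferase activity was measured. For mRNA, total RNA was extracted with TRIzol and reverse transcribed, and target transcripts were quantified by qRT-PCR relative to GAPDH using the 2−ΔΔCt method. Three independent experiments, mean ± SD.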

H9c2 = assay: Cytotoxicity against rat H9c2 cells assessed as reduction in cell viability after 24 hrs by MTT assay; type: cell-based; settings: H9c2, 24 h
In short: (§3)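 HEK293 or H9C2 cells grown in high-glucose DMEM with 10% FBS, exposed to compound for 24 h; viability by MTT, IC50 calculated.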

HEK293 = assay: Cytotoxicity against HEK293 cells assessed as reduction in cell viability after 24 hrs by MTT assay; type: cell-based; settings: Homo sapiens, HEK293, 24 h; in short: as §3
[3] = Solubility of compound in saline at 100 uM at pH 7.4 by HPLC analysis; type: physicochemical
In short: (§4)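 Solubility was determined by an established HPLC method, in saline alone or in saline containing 1% 1,3-propylene glycol and 1% Tween 80.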

[4] = target: T1, Inhibitor of nuclear factor kappa-B kinase subunit beta (Homo sapiens); assay: Inhibition of IKKbeta (unknown origin) transfected in HEK293 cells assessed as mitigation of TNFalpha-induced increase in ratio of nuclear to cytosolic p65 at 200 to 1000 nM administered 6 hrs after TNFalpha stimulation measured for 24 hrs by Western blot method; type: cell-based
In short: (§5)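 HEK293 cells pretreated with TNF-α (10 ng/mL) for 6 h, then given compound at 200 or 1000 nM for 24 h, in triplicate; nuclear and cytosolic p65, iNOS and COX2 protein by western blot; mean ± SD from three experiments.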

[5] = AUC (0 to infinity) in Sprague-Dawley rat at 10 mg/kg, iv measured up to 24 hrs by LC-MS/MS analysis; type: ADME, organism-based; design: dose 10 mg/kg, route intravenous, time infinity; settings: in vivo
In short: (§6)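 Rats dosed intravenously at 10 mg/kg; blood drawn from suborbital vein at 0, 2, 5, 15, 30, 60 min and 1.5, 2, 4, 6, 8, 12, 24 h; plasma levels by LC-MS/MS; parameters from concentration–time profiles, mean ± SD, n = 3.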

[6] = target: T1, Inhibitor of nuclear factor kappa-B kinase subunit beta (Homo sapiens); assay: Inhibition of IKKbeta (unknown origin) transfected in HEK293 cells assessed as reduction in TNFalpha-induced upregulation of iNOS protein expression at 200 to 1000 nM administered 6 hrs after TNFalpha stimulation measured for 24 hrs by Western blot method; type: cell-based; in short: as §5
[7] = Clearance in Sprague-Dawley rat at 10 mg/kg, iv measured up to 24 hrs by LC-MS/MS analysis; type: ADME, organism-based; settings: in vivo; in short: as §6
[8] = target: T1, Inhibitor of nuclear factor kappa-B kinase subunit beta (Homo sapiens); assay: Inhibition of IKKbeta (unknown origin) transfected in HEK293 cells assessed as reduction in TNFalpha-induced upregulation of COX2 mRNA expression at 200 to 1000 nM administered 6 hrs after TNFalpha stimulation measured for 24 hrs by quantitative RT-PCR analysis; type: cell-based; in short: as §1
[9] = Acute toxicity in ip dosed ICR mouse assessed as lethality administered daily for 7 days; type: organism-based; settings: in vivo
In short: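 Intraperitoneal dosing of ICR mice once daily for 7 days, with top doses up to 600 or 1000 mg/kg depending on the compound. Lethality was recorded and expressed as an LD50 (mg/kg).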

[10] = Solubility of compound in saline containing 1% 1,3-propylene glycol/ 1% Tween 80 at 100 uM at pH 7.4 by HPLC analysis; type: physicochemical; in short: as §4
[11] = Half life in Sprague-Dawley rat at 10 mg/kg, iv measured up to 24 hrs by LC-MS/MS analysis; type: ADME, organism-based; settings: in vivo; in short: as §6
[12] = AUC (0 to t) in Sprague-Dawley rat at 10 mg/kg, iv measured up to 24 hrs by LC-MS/MS analysis; type: ADME, organism-based; design: dose 10 mg/kg, time < 24 hr, route intravenous; settings: in vivo; in short: as §6
[13] = target: Kelch-like ECH-associated protein 1 (Homo sapiens) (UniProt Q14145); assay: Inhibition of Keap1/Nrf2 (unknown origin) interaction transfected in HEK293 cells assessed as upregulation of NQO1 mRNA expression at 200 to 1000 nM after 48 hrs by quantitative RT-PCR analysis; type: cell-based; in short: as §2
[14] = target: T1, Inhibitor of nuclear factor kappa-B kinase subunit beta (Homo sapiens); assay: Inhibition of IKKbeta (unknown origin) transfected in HEK293 cells assessed as reduction in TNFalpha-induced upregulation of MCP1 mRNA expression at 200 to 1000 nM administered 6 hrs after TNFalpha stimulation measured for 24 hrs by quantitative RT-PCR method

Kelch-like ECH-associated protein 1 (Homo sapiens), sequence (Q14145 whole entry): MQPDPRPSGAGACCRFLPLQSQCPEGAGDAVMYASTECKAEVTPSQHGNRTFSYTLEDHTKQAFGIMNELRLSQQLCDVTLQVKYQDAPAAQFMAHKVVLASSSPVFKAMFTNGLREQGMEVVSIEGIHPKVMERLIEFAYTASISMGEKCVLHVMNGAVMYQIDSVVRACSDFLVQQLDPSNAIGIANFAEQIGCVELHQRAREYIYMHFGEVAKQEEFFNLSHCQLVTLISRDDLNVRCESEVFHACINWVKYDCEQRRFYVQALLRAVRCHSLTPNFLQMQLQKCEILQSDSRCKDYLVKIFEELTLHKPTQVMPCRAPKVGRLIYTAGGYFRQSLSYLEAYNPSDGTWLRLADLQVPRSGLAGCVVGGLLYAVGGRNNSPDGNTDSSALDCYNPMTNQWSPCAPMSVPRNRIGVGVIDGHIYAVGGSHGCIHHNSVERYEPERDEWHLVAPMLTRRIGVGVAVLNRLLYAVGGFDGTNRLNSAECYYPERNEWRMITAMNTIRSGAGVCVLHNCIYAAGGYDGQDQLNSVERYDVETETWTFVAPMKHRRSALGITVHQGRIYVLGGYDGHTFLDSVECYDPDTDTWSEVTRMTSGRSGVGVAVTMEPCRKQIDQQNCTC

COC(=O)[C@]12CCC(C)(C)C[C@H]1[C@H]1C(=O)C=C3[C@@]4(C)C=C(C#N)C(=O)C(C)(C)[C@@H]4CC[C@@]3(C)[C@]1(C)CC2 [BARDOXOLONE METHYL]
inhibition [1]: Active | inhibition [2]: Active | IC50 (H9c2): 5.2 µM | IC50 (HEK293): 2.2 µM | solubility ([3]; buffer, pH 7.4, 100 µM): Insoluble | inhibition [4]: Active | AUC(0-inf) [5]: 2180 ng·h/mL | inhibition [6]: Active | clearance [7]: 78 mL/min/kg | inhibition [8]: Active | LD50 at 168 h [9]: 425 mg/kg | solubility ([10]; buffer, pH 7.4, 100 µM): Insoluble | half-life [11]: 4.41 h | AUC(0-t) at 24 h [12]: 2060 ng·h/mL | inhibition [13]: Active | inhibition [14]: Active

COC(=O)[C@@H](N)CCC(=O)Nc1ccc(COC2=C(C#N)[C@H](O)[C@]3(C)C4=CC(=O)[C@@H]5[C@@H]6CC(C)(C)CC[C@]6(C(=O)OC)CC[C@@]5(C)[C@]4(C)CC[C@H]3C2(C)C)cc1
inhibition [1]: Active | inhibition [2]: Active | IC50 (H9c2): 112 µM | IC50 (HEK293): 56.5 µM | solubility at 100 µM ([3]; saline, pH 7.4): 8.9 µg/mL (≈ 0.0115 mM) | inhibition [4]: Active | AUC(0-inf) [5]: 531 ng·h/mL | inhibition [6]: Active | clearance [7]: 340 mL/min/kg | inhibition [8]: Active | LD50 at 168 h [9]: 886 mg/kg | solubility at 100 µM ([10]; saline containing 1% 1,3-propylene glycol/1% Tween 80, pH 7.4): 12200 µg/mL (≈ 15.8 mM) | half-life [11]: 1.31 h | AUC(0-t) at 24 h [12]: 509 ng·h/mL | inhibition [13]: Active | inhibition [14]: Active
